# Mdm2 MdmX PPI – inhibitors of human Mdm2/MdmX interaction; O15151+Q00987; SaOS-2 split-luciferase Mdm2/MdmX complementation, luminescence; inhibition, % at 8 µM; 330,000 tested, 3% active; AID 485346;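 active means inhibition of at least 50% at 8 µM in the primary screen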
# CSC inhib – blocks cancer stem cells | cancer stem cell-like cells viability, luminescence | inhibition, % at 7.5 µM | 300,000 tested, 1.1% active; in the data active means inhibition above about 75%; inconclusive means no clear call, values can overlap the other calls; tested in HMLE shEcad cells
# Calb FLC – affects C. albicans growth with fluconazole. C. albicans CaCi-2 (fluconazole-resistant clinical isolate) + fluconazole, Alamar Blue growth, 48 h. 300,000 tested, 0.57% active. growth inhibition, % (concentration not given with the values). AID 1979;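 active means growth inhibition above about 58% in most replicates, limit read from the data, passing the limit was not always enough; inconclusive means exactly half the replicates above a set limit; inactive means most replicates below a set limit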;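 further: all wells also contain fluconazole at 8 µg/ml as a sub-toxic cotreatment; 0% = median of DMSO wells and 100% = median of geldanamycin control wells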
# Beta cell apopt – beta cell apoptosis inhibition. INS-1E cytokine-induced death, ATP luminescence, 48 h; percent of positive-control rescue, neutral wells zero. protection from apoptosis, % (no concentration beside the values). 300,000 tested, 0.8% active;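 active means Every replicate reaches about 75%, or at least half do and their mean reaches it too, limit read from the data; inconclusive means At least half of replicates reach the limit but their mean does not; inactive means Under half of replicates reach the limit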;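 further: 0% = cytokine-treated negative control wells and 100% = positive control rescue; higher means more ATP so stronger rescue from cytokine killing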
# SKKanGAS inh – blocks kanamycin growth of S. pyogenes SKKanGAS strain; BacTiter-Glo, 6 h; inhibition, % at 7.5 µM; 300,000 tested, 1.3% active; AID 1662;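 active means mean replicate score, as percent of positive control median, at least 50; inconclusive means mean below 50 but one replicate at or above 50; inactive means mean and every replicate below 50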;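 further: strain carries kanamycin resistance gene driven by streptokinase promoter and grows in 40 µg/ml kanamycin; loss of luminescence reflects streptokinase promoter inhibition or plain growth inhibition; 0% = median of DMSO wells and 100% = positive control at its reference dose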
# T cruzi inh – T. cruzi replication inhibition. T. cruzi beta-gal in NIH3T3, luminescence, 90 h. inhibition, % (concentration not given with the values). 300,000 tested, 1.4% active;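 active means mean inhibition across valid replicates above about 55%, limit read from the data; inconclusive means mean below that limit but half or more replicates reach it; inactive means mean below it, under half of replicates reach it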;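 further: signal also drops with host cell toxicity which is not excluded here; 0% = plate median of DMSO wells and 100% = zero luminescence signal; higher percent means less beta-gal luminescence so fewer parasites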
#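 System: mouse NIH/3T3 fibroblasts infected with β-gal-expressing T. cruzi Tulahuen C4 / Input: NIH/3T3 cells, 5,000 per well / Buffer or medium: Low-serum DMEM with 2% FBS / Probe or stimulus: 5000 reporter trypomastigotes per well / Schedule: ≥90 h infection period, 3 h prior cell attachment / Measured by: GalScreen luminescence, 60 min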
# * = called active by the depositor; ? = inconclusive; . = no result given. In the library only some 5.7% were active in any assay of this set; here they are far more common.
SMILES,Mdm2 MdmX PPI,CSC inhib,Calb FLC,Beta cell apopt,SKKanGAS inh,T cruzi inh
Cc1ccc(Nc2ccc([N+](=O)[O-])nc2[N+](=O)[O-])cc1,27.0,-7.8,-12.1,13.5,0.8,62.4*
COc1ccccc1-c1c(C)oc2c(CN3CCN(C)CC3)c(O)ccc2c1=O,-6.2,3.1,-13.3,1.9,2.1,-3.1
Cc1cc(C(=O)CSc2nnc(N)s2)c(C)n1Cc1cccs1,1.6,29.6,-7.4,1.1,-4.4,-4.0
Cc1ccccc1NC(=O)CSc1n[nH]c(-c2ccccn2)n1,37.4,14.6,0.0,7.8,-2.3,-40.2
O=C(NC(c1ccc(Cl)cc1)c1c(O)ccc2ccccc12)c1ccccc1 (configuration not stated),.,107.1*,.,98.3*,.,.
COc1cc(C(=O)Oc2ccccc2/C=N/NC(=O)c2ccc(Cl)cc2)cc(OC)c1OC,45.6,40.9,34.3,.,27.9,66.7*
NC1=NC[C@@H](Cc2ccc(O)cc2)N1CCC12CC3CC(CC(C3)C1)C2,5.2,-5.0,-20.0,6.2,3.2,0.3
Cc1cc2c(cc(C(=O)OCC(=O)NCc3ccco3)n2C)s1,12.8,37.9,101.8*,-17.4,10.9,-5.4
COc1ccc(NC(=O)CN2C(=O)COc3ccc(S(=O)(=O)N4CCCCC4)cc32)c(OC)c1,9.0,-12.2,-8.2,1.4,1.0,13.3
COc1ccccc1C(=O)C1CCCN(Cc2ccc(Oc3ncccn3)cc2)C1 (configuration not stated),4.9,0.1,-0.4,2.9,4.7,73.0*
CCOC(=O)Nc1ccc2c(c1)N(C(=O)CCN(C)C)c1ccccc1S2,-5.5,2.4,17.1,-9.5,-8.2,85.2*
CN1CCc2nc(NC(=O)c3cccc(OC(F)F)c3)sc2C1,-14.0,7.7,.,0.4,8.1,28.4
c1nc(NCc2ccc3c(c2)OCO3)c2cc(-c3ccc4c(c3)OCCO4)ccc2n1,27.3,.,.,99.2*,.,.
CCCCCCCNC1=CC(=O)CC(c2ccccc2)C1 (configuration not stated),41.6,45.2,-32.0,91.1*,-6.7,18.7
Cc1ccc(C(=O)Nc2ccccc2-c2ccccc2)cc1S(=O)(=O)Nc1cccc(C)c1C,23.7,23.0,18.0,18.3,33.6,62.4*
O=C(c1ccc(N2C(=O)c3ccccc3C2=O)cc1)N1CCCCC1,15.8,13.2,-14.5,2.1,-3.2,-1.7
Cc1ccc(C(=O)N/C(=C\c2ccc(-c3ccccc3[N+](=O)[O-])o2)C(=O)NCCCN(C)C)cc1,25.3,-11.4,11.3,3.6,0.8,15.8
COc1cc2nc(NCCCN3CCN(C)CC3)n3nc(-c4ccccc4)nc3c2cc1OC,39.1,-0.1,1.4,19.4,1.4,62.3*
CCSC1=NC2(CCCCC2)Nc2sc3c(c21)CCCC3,25.2,12.9,2.8,-7.1,18.1,55.5*
Cc1cccc(-c2oc3ccccc3c2C#CCCO)c1,13.1,89.5*,-11.3,-3.5,2.9,-0.5
Cc1nc(Nc2ccc(Cl)cc2Cl)sc1C(=O)Nc1ccccc1,33.2,82.6*,25.0,10.7,-16.1,-5.7
O=C(NC(=S)NNC(=O)c1ccccc1O)c1cccs1,31.6,.,16.4,5.4,90.2*,1.3
CC(C)N(Cc1nc(-c2ccc(Cl)cc2)no1)C(=O)CN(C)S(=O)(=O)c1ccc(Cl)cc1,-1.5,-0.2,-16.9,-2.3,-0.9,55.6*
CCc1nc(N2CCN(Cc3ccc4c(c3)OCO4)CC2)c2oc3ccccc3c2n1,30.4,81.0*,-32.1,-5.3,26.2,8.7
CCC(=O)NCCCCCCNC(=O)CC,11.5,-8.4,-4.2,-2.8,4.0,-8.1
SMILES,Mdm2 MdmX PPI,CSC inhib,Calb FLC,Beta cell apopt,SKKanGAS inh,T cruzi inh
Cc1ccc(C(=O)NC(=S)NNC(=O)c2ccccc2[N+](=O)[O-])cc1,-0.9,-7.5,113.5*,4.5,.,.
Cn1cc(CN2CCCC(CNC(=O)c3ccc4c(c3)OCO4)C2)c2ccccc21 (configuration not stated),-14.1,-7.7,-13.2,.,1.1,66.5*
CCCCc1c(C)nn(-c2nnc3c4ccccc4n(CC)c3n2)c1C,38.5,51.1,-0.3,44.5,76.0*,30.9
Cc1cc(C)nc(Nc2nc(-c3ccccc3)cs2)n1,-188.4,6.8,-1.0,6.8,10.2,7.0
CN1C(=O)/C(=C/c2cccc(Cl)c2)Sc2ccc(C(=O)NCc3cccnc3)cc21,13.6,95.6*,-2.5,12.7,48.4,29.6
O=C1CC2(CCCC2)C(=O)N1CN1CCN(S(=O)(=O)c2ccc(Cl)c(Cl)c2)CC1,-9.1,.,.,3.6,.,.
CCCCNC(=O)CCc1c(C)nc2c(c(C)nn2-c2ccccc2)c1C,16.1,3.9,-0.8,-0.2,0.7,54.6*
CCOC(=O)c1cc(-c2ccccc2)sc1NC(=O)CN1C(=O)NC(CC)(c2ccc(F)cc2)C1=O (configuration not stated),26.5,-4.8,-6.0,5.8,12.4,60.5*
COC(=O)c1ccc(COc2ccc(/C=C(\C#N)c3nc4ccccc4[nH]3)cc2OC)o1,32.4,2.8,79.2*,-2.8,29.2,39.5
O=C(Nc1nc(-c2ccncc2)cs1)c1ccco1,10.8,3.0,3.7,4.2,-3.3,9.5
Cc1ccc(NC(=O)C2C(C(=O)O)C3C=CC2C32CC2)cc1 (configuration not stated),-1.6,-11.2,79.1*,4.3,2.9,-7.6
CNC(=S)N1N=C(c2ccc(C)cc2)CC1c1cc(OC)ccc1OC (configuration not stated),48.3,43.5,-20.6,.,-7.8,33.0
O=C1NC2(CCC3(CC2)OCCO3)NN1c1ccc(Cl)cc1,3.4,37.2,105.6*,1.9,3.4,22.8
CCCOc1ccc(/C(O)=C2/C(=O)C(=O)N(c3ccccn3)C2c2ccc(OC)cc2)cc1C (configuration not stated),-13.4,4.7,18.9,-2.9,50.0*,-4.6
O=c1[nH]c(Sc2ccc([N+](=O)[O-])cc2[N+](=O)[O-])nc2ccccc12,-36.2,61.1,3.3,6.6,8.3,60.9*
Cc1ccc(C)c(/C=C/C(=O)c2ccccc(=O)c2O)c1,.,92.5*,98.2*,48.6,98.5*,58.4*
O=C(NC(=S)N(CCc1ccccc1)CCc1ccccc1)c1ccco1,42.8,26.5,-24.9,15.1,81.8*,39.4
O=C(Nc1cccc(-n2cccn2)c1)C1CCCN(Cc2cc3ccccc3[nH]2)C1 (configuration not stated),28.4,.,-6.3,.,4.9,30.6
Cc1ccc(Oc2nc(CN3CCOCC3)nc3sc4c(c23)CCC(C)C4)cc1 (configuration not stated),11.1,60.5,25.6,-8.5,10.4,8.7
CC(=O)N1CCN(CC(=O)Nc2ccccc2Sc2ccc(Cl)cc2)CC1,-4.8,-11.5,-4.9,5.6,7.5,-0.5
O=C(NNC1=C(C(=O)C(F)(F)F)CCC1)c1ccccc1Cl,7.1,56.2,5.8,9.3,16.1,-8.4
Cc1ccc(S(=O)(=O)N2CCCCC2)cc1NC(=O)C1CCC1,1.1,0.8,.,2.5,.,.
COc1ccc(CNC(=O)CCCn2nc(C)c3c(C)n(-c4ccccc4)nc3c2=O)cc1,14.0,-0.5,0.8,-5.5,0.6,1.4

# Bioassay records from PubChem.
